Measured values from ChEMBL document CHEMBL1770147, “Synthesis and antifungal activity of functionalized 2,3-spirostane isomers” (2011).
≈ marks a conversion by molar mass, not a printed value.

Key:
Assay type in all cases: functional
Nakaseomyces glabratus [1] = test: Antifungal activity against Candida glabrata ATCC 48435 assessed as reduction in growth after 48 hrs by broth microdilution method relative to control
In short: (§1)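 Growth was read as absorbance at 530 nm after incubation at 35 °C for 48 h. Percent reduction was calculated relative to control wells containing no antifungal, alongside a visual comparison of turbidity with those wells.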

Candida albicans [2] = test: Antifungal activity against Candida albicans ATCC 10231 assessed as reduction in growth after 48 hrs by broth microdilution method relative to control; in short: as §1
Aspergillus fumigatus [3] = test: Antifungal activity against Aspergillus fumigatus ATCC 16424 reduction in growth after 48 hrs by broth microdilution method relative to control; in short: as §1
Cryptococcus neoformans [4] = test: Antifungal activity against Cryptococcus neoformans ATCC 36556 assessed as reduction in growth after 48 hrs by broth microdilution method relative to control; in short: as §1
Aspergillus fumigatus [5] = test: Antifungal activity against Aspergillus fumigatus ATCC 16424 after 48 hrs by broth microdilution method; settings: ATCC 16424, 48 h
In short: (§2)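 Plates were incubated at 35 °C for 48 h. MIC was reported only where both criteria held: turbidity clearly lower than in control wells without antifungal on visual comparison, and growth reduced by more than 50% relative to those controls, measured as absorbance at 530 nm.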

Nakaseomyces glabratus [6] = test: Antifungal activity against Candida glabrata ATCC 48435 after 48 hrs by broth microdilution method; settings: ATCC 48435, 48 h; in short: as §2
Cryptococcus neoformans [7] = test: Antifungal activity against Cryptococcus neoformans ATCC 36556 after 48 hrs by broth microdilution method; settings: ATCC 36556, 48 h; in short: as §2
Candida albicans [8] = test: Antifungal activity against Candida albicans ATCC 10231 after 48 hrs by broth microdilution method; settings: ATCC 10231, 48 h; in short: as §2

Structure (SMILES): CC(=O)O[C@H]1C[C@@]2(C)[C@@H](CC[C@@H]3[C@@H]2CC[C@]2(C)[C@@H]4[C@H](C[C@@H]32)O[C@]2(CC[C@@H](C)CO2)[C@H]4C)C[C@H]1O
- inhibition (INH) (Nakaseomyces glabratus [1]): <25%
- inhibition (INH) (Candida albicans [2]): <25%
- inhibition (INH) (Aspergillus fumigatus [3]): <25%
- inhibition (INH) (Cryptococcus neoformans [4]): <25%

Structure (SMILES): C[C@@H]1CC[C@@]2(OC1)O[C@H]1C[C@H]3[C@@H]4CC[C@H]5C[C@@H](O)CC[C@]5(C)[C@H]4CC[C@]3(C)[C@H]1[C@@H]2C [TIGOGENIN]
- inhibition (INH) (Candida albicans [2]): <25%
- inhibition (INH) (Cryptococcus neoformans [4]): <25%
- MIC50 (Aspergillus fumigatus [5]): 16 µg/mL (≈ 38.4 µM)
- MIC50 (Nakaseomyces glabratus [6]): > 62.5 µg/mL

Structure (SMILES): CC(=O)O[C@@H]1C[C@@]2(C)[C@@H](CC[C@@H]3[C@@H]2CC[C@]2(C)[C@@H]4[C@H](C[C@@H]32)O[C@]2(CC[C@@H](C)CO2)[C@H]4C)C[C@H]1O
- MIC50 (Aspergillus fumigatus [5]): > 128 µg/mL
- MIC50 (Cryptococcus neoformans [7]): 62.5 µg/mL (≈ 132 µM)
- MIC50 (Nakaseomyces glabratus [6]): 6.25 µg/mL (≈ 13.2 µM)
- MIC50 (Candida albicans [8]): 16 µg/mL (≈ 33.7 µM)

Structure (SMILES): C[C@@H]1CC[C@@]2(OC1)O[C@H]1C[C@H]3[C@@H]4CC[C@H]5CC(=O)CC[C@]5(C)[C@H]4CC[C@]3(C)[C@H]1[C@@H]2C
- inhibition (INH) (Nakaseomyces glabratus [1]): <25%
- inhibition (INH) (Candida albicans [2]): <25%
- inhibition (INH) (Aspergillus fumigatus [3]): <25%
- inhibition (INH) (Cryptococcus neoformans [4]): <25%

Structure (SMILES): CC(=O)O[C@H]1C[C@@H]2CC[C@@H]3[C@H](CC[C@]4(C)[C@@H]5[C@H](C[C@@H]34)O[C@]3(CC[C@@H](C)CO3)[C@H]5C)[C@@]2(C)C[C@@H]1O
- inhibition (INH) (Nakaseomyces glabratus [1]): <25%
- inhibition (INH) (Candida albicans [2]): <25%
- inhibition (INH) (Aspergillus fumigatus [3]): <25%
- inhibition (INH) (Cryptococcus neoformans [4]): <25%

Structure (SMILES): CC(=O)O[C@H]1C[C@@]2(C)[C@@H](CC[C@@H]3[C@@H]2CC[C@]2(C)[C@@H]4[C@H](C[C@@H]32)O[C@]2(CC[C@@H](C)CO2)[C@H]4C)C[C@@H]1O
- inhibition (INH) (Nakaseomyces glabratus [1]): <25%
- inhibition (INH) (Candida albicans [2]): <25%
- inhibition (INH) (Aspergillus fumigatus [3]): <25%
- inhibition (INH) (Cryptococcus neoformans [4]): <25%

Structure (SMILES): CC(=O)O[C@@H]1C[C@@]2(C)[C@@H](CC[C@@H]3[C@@H]2CC[C@]2(C)[C@@H]4[C@H](C[C@@H]32)O[C@]2(CC[C@@H](C)CO2)[C@H]4C)CC1=O
- inhibition (INH) (Nakaseomyces glabratus [1]): <25%
- inhibition (INH) (Cryptococcus neoformans [4]): <25%
- MIC50 (Aspergillus fumigatus [5]): > 128 µg/mL
- MIC50 (Candida albicans [8]): 32 µg/mL (≈ 67.7 µM)

Structure (SMILES): CC(=O)O[C@@H]1C[C@@H]2CC[C@@H]3[C@H](CC[C@]4(C)[C@@H]5[C@H](C[C@@H]34)O[C@]3(CC[C@@H](C)CO3)[C@H]5C)[C@@]2(C)C[C@@H]1O
- inhibition (INH) (Nakaseomyces glabratus [1]): <25%
- inhibition (INH) (Candida albicans [2]): <25%
- inhibition (INH) (Aspergillus fumigatus [3]): <25%
- inhibition (INH) (Cryptococcus neoformans [4]): <25%

Structure (SMILES): C[C@@H]1CC[C@@]2(OC1)O[C@H]1C[C@H]3[C@@H]4CC[C@H]5C[C@@H](O)[C@H](O)C[C@]5(C)[C@H]4CC[C@]3(C)[C@H]1[C@@H]2C
- inhibition (INH) (Nakaseomyces glabratus [1]): <25%
- inhibition (INH) (Candida albicans [2]): <25%
- inhibition (INH) (Aspergillus fumigatus [3]): <25%
- inhibition (INH) (Cryptococcus neoformans [4]): <25%
